Results taken from PubChem BioAssay.
The source made the active and inactive calls.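 The calls were made as follows, unless noted: active = viability at or below 10% of carrier control in both of two separate runs; inconclusive = viability at or below 10% in only one of the two runs; inactive = the rest.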 Peptide text beside a SMILES is read from it. * marks the point of attachment. Boc = CC(C)(C)OC(=O)*

Assays:
[1] = SK-BR-3 cell growth inhibitors, pilot screen, 24 h, human (AID 572); settings: SK-BR-3 viability, CellTiter-Glo luminescence, at 10 µM, stronger effect = lower value;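 also: compound exposure lasted between 18 and 24 h rather than exactly 24 h; 100% = carrier-treated control wells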
[2] = HUVEC growth inhibition – cell-based, human, primary screen (AID 575;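 active = viability at or below 30% in both replicate assays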;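 also: 100% = median of untreated cell wells with 0.1% DMSO on each plate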); settings: HUVEC proliferation, CellTiter-Glo luminescence, 72 h; at 10 µM; stronger effect = lower value
How it was run: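 material = primary HUVEC, no more than 12 passages | input = 1250 cells per well | controls = vehicle and MePR control wells | measured by = CTG luminescence | times = 72 h compound incubation | format = collagen-coated 384-well format | read-out = % viability vs DMSO wells | doses = single 10 µM dose, 0.1% DMSO, from 5x medium stock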

[3] = growth inhibitors of H69AR lung tumor, primary screen, human, duplicate replicates (AID 580;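 active = viability at or under a set limit in both replicates, limit being median viability minus 3 SD, cut at about 48% in these data, passing the limit was not always enough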;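 also: 100% = mean luminescence of untreated wells and 0% = no signal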); settings: H69AR lung tumor cells viability, ATP luminescence, 72 h; at 10 µM; stronger effect = lower value
[4] = reversal of MRP1-mediated doxorubicin resistance, pilot screen, H69AR cells, doxorubicin co-treatment (AID 601;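 active = viability loss from added drug above about 55%, and viability with drug at most 40%, in both replicates, limit read from the data, passing the limit was not always enough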); settings: CellTiter-Glo, 72 h, at 10 µM; for differential viability (reversal): stronger effect = higher value
[5] = 384-well plate pilot, post-Golgi transport modulator project, inhibition of yeast transport mutant growth (AID 636; in the data active = inhibition above about 31%); settings: absorbance 615 nm, about 18 h, stronger effect = higher value
[6] = growth suppression of yeast trafficking mutant, preliminary HTS, modulators of trafficking downstream of Golgi apparatus project, 1536-format plate, OD 615 nm (AID 637; in the data active = inhibition above about 30%); settings: yeast transport mutant growth, absorbance 615 nm, 18 h; stronger effect = higher value
[7] = H69AR cells + 2 uM doxorubicin, measured here: viability with 2 uM doxorubicin, stronger effect = lower value
[8] = H69AR cells, compound alone cytotoxicity

Compound	viability [1]	viability [2]	viability [3]	differential viability (reversal) ([4]; H69AR cells + 2 uM doxorubicin)	viability [4, 7]	viability [4, 8]	inhibition [5]	inhibition [6]
NS(=O)(=O)c1cc2c(cc1Cl)NC=NS2(=O)=O	104% (inactive)	93.9% (inactive)	100% (inactive)	4.17% (inactive)	95.9%	100%	0.13% (inactive)	1% (inactive)
C[C@]12CCC(=O)C=C1CC[C@@H]1[C@@H]2[C@@H](O)C[C@@]2(C)[C@H]1CC[C@]2(O)C(=O)CO	103% (inactive)	96.2% (inactive)	105% (inactive)	5.76% (inactive)	98.9%	105%	-1.43% (inactive)	-3.83% (inactive)
CCN1CCN(c2nc3c(c(=O)n(C)c(=O)n3C)n2CCSc2ncccn2)CC1	116% (inactive)	91.7% (inactive)	94.8% (inactive)	7% (inactive)	87.8%	94.8%	-5.07% (inactive)	-9.68% (inactive)
CN(Cc1nc(-c2ccncc2)no1)S(=O)(=O)c1ccc(Cl)cc1	115% (inactive)	87.2% (inactive)	88.9% (inactive)	-9.07% (inactive)	98%	88.9%	1.78% (inactive)	13.6% (inactive)
CN(C)CCCN1c2ccccc2CCc2ccc(Cl)cc21	78% (inactive)	5.55% (active)	65.2% (inactive)	12% (inactive)	53.2%	65.2%	-0.26% (inactive)	1.17% (inactive)
CCOc1ccc(NC(=O)CSc2nc3cccnc3n2CC)cc1	103% (inactive)	114% (inactive)	81.4% (inactive)	-0.765% (inactive)	82.2%	81.4%	-3.77% (inactive)	4.1% (inactive)
CSCCC(NC(=O)OC(C)(C)C)C(=O)NC(CC(C)C)C(N)=O (stereo not drawn) (Boc-Met-Leu-NH2; configuration not given here)	91% (inactive)	97.7% (inactive)	92% (inactive)	1.58% (inactive)	90.4%	92%	0.39% (inactive)	0.16% (inactive)
CCn1c(SCC(=O)C(C)(C)C)nnc1-c1cnccn1	81% (inactive)	107% (inactive)	105% (inactive)	15.9% (inactive)	89.2%	105%	-3.7% (inactive)	-9.35% (inactive)
CCNc1ccc(S(=O)(=O)C(F)(F)F)cc1NC(=O)C12CCC(CC1)C2	102% (inactive)	102% (inactive)	92.3% (inactive)	-3.33% (inactive)	95.7%	92.3%	1.78% (inactive)	2% (inactive)
C/C(Cl)=C\Cn1c(NCCc2ccccc2)nc2c1c(=O)n(C)c(=O)n2C	86% (inactive)	78.7% (inactive)	76% (inactive)	9.38% (inactive)	66.6%	76%	-7.97% (inactive)	2.17% (inactive)
CC(O)c1cc2c(cc1NC(=O)c1cnn3c1NC(c1ccco1)CC3C(F)(F)F)OCO2 (centres undefined)	93% (inactive)	97.2% (inactive)	86.3% (inactive)	0.405% (inactive)	85.9%	86.3%	0.65% (inactive)	-1.97% (inactive)
COc1nc(OC)nc(N2CCC(C(=O)NCc3cccs3)CC2)n1	93% (inactive)	101% (inactive)	91.9% (inactive)	-1.4% (inactive)	93.3%	91.9%	-5.32% (inactive)	-9.51% (inactive)
COc1ccc(OC)c(NC(=O)CSc2nnc(-c3ccco3)n2-c2ccccc2)c1	59% (inactive)	83% (inactive)	90.4% (inactive)	5.04% (inactive)	85.4%	90.4%	-6.3% (inactive)	3.45% (inactive)
COc1ccc(OC)c(NS(=O)(=O)Cc2ccccc2)c1	63% (inactive)	102% (inactive)	97.5% (inactive)	-14.4% (inactive)	112%	97.5%	-7.81% (inactive)	1.64% (inactive)
O=C(Nc1ccccn1)N1CCOCC1	123% (inactive)	110% (inactive)	95.5% (inactive)	6.42% (inactive)	89.1%	95.5%	-7.3% (inactive)	-5.45% (inactive)
CNC(=O)Oc1ccc2c(c1)[C@]1(C)CCN(C)[C@@H]1N2C	112% (inactive)	104% (inactive)	93.9% (inactive)	-7% (inactive)	101%	93.9%	-3.12% (inactive)	2% (inactive)
CC(=N\O)/C(CN(C)C)=N/O	97% (inactive)	88.7% (inactive)	91.5% (inactive)	-6.4% (inactive)	97.9%	91.5%	-1.78% (inactive)	25.6% (inactive)
N#Cc1cnc(SCCc2ccccc2)nc1N	78% (inactive)	102% (inactive)	97.8% (inactive)	6.68% (inactive)	91.2%	97.8%	-5.14% (inactive)	0% (inactive)
